From ChEMBL document CHEMBL5357066, “Development of Novel Membrane Disrupting Lipoguanidine Compounds Sensitizing Gram-Negative Bacteria to Antibiotics” (ACS Med Chem Lett, 2024)
Converted amounts (≈) assume the structure as drawn.

Assays:
Pseudomonas aeruginosa [1] = assay: Antibacterial activity against Pseudomonas aeruginosa NCTC 13437 assessed as bacterial growth inhibition incubated for overnight by microbroth dilution method; format: functional
How it was run: (§1)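 Broth microdilution in Tryptic Soy Broth. DMSO stocks were diluted in TSB as 2-fold series. Overnight TSB cultures were back-diluted to OD 0.01 and mixed 1:1 with compound. Incubation was overnight at 37 °C. MIC was the lowest concentration without visible growth (<0.1 OD600). DMSO vehicle was checked at equivalent concentrations.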

Staphylococcus aureus [2] = assay: Antibacterial activity against methicillin sensitive Staphylococcus aureus ATCC 9144 assessed as bacterial growth inhibition incubated for overnight by microbroth dilution method; format: functional
How it was run: (§2)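 Microbroth dilution in Tryptic Soy Broth. DMSO stocks were diluted in TSB as 2-fold series. Overnight TSB cultures were back-diluted to OD 0.01 and mixed 1:1 with compound. Incubation was overnight at 37 °C. MIC is the lowest concentration with no visible growth (<0.1 OD600). DMSO at equivalent concentrations was checked.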

Staphylococcus aureus [3] = assay: Antibacterial activity against methicillin resistant Staphylococcus aureus NCTC 13616 assessed as bacterial growth inhibition incubated for overnight by microbroth dilution method; format: functional; how it was run: as §2
Staphylococcus aureus [4] = assay: Antibacterial activity against methicillin resistant Staphylococcus aureus USA 300 assessed as bacterial growth inhibition incubated for overnight by microbroth dilution method; format: functional; how it was run: as §2
Enterococcus faecalis [5] = assay: Antibacterial activity against vancomycin resistant Enterococcus faecalis NCTC 12201 assessed as bacterial growth inhibition incubated for overnight by microbroth dilution method; format: functional; how it was run: as §2
Enterococcus faecium = assay: Antibacterial activity against vancomycin resistant Enterococcus faecium NCTC 12204 assessed as bacterial growth inhibition incubated for overnight by microbroth dilution method; format: functional; how it was run: as §2
Acinetobacter baumannii [6] = assay: Antibacterial activity against Acinetobacter baumannii AYE assessed as bacterial growth inhibition incubated for overnight by microbroth dilution method; format: functional; how it was run: as §1
Acinetobacter baumannii [7] = assay: Antibacterial activity against Acinetobacter baumannii ATCC 17978 assessed as bacterial growth inhibition incubated for overnight by microbroth dilution method; format: functional; how it was run: as §1
Pseudomonas aeruginosa [8] = assay: Antibacterial activity against Pseudomonas aeruginosa PAO1 assessed as bacterial growth inhibition incubated for overnight by microbroth dilution method; format: functional; how it was run: as §1
Escherichia coli [9] = assay: Antibacterial activity against Escherichia coli NCTC 12923 assessed as bacterial growth inhibition incubated for overnight by microbroth dilution method; format: functional; how it was run: as §1
Klebsiella pneumoniae [10] = assay: Synergistic antibacterial activity against Klebsiella pneumoniae NCTC 13368 assessed as rifampicin MIC at <=0.25 times MIC incubated for overnight by microbroth dilution checkerboard assay; format: functional
How it was run: (§3)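 Checkerboard microdilution under MIC conditions (TSB, overnight, 37 °C). Two-fold series of each agent were combined on one plate before bacteria were added, and single-agent MICs were measured on the same plate. FIC = sum of combination MIC/alone MIC for each agent, taken from the most synergistic well. Three independent repeats, mean ± SD. ≤0.5 was taken as strong synergy and 0.5–<1 as weak.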

Klebsiella pneumoniae [11] = assay: Synergistic antibacterial activity against […] Klebsiella pneumoniae M6 assessed as rifampicin MIC at <=0.25 times MIC incubated for overnight by microbroth dilution checkerboard assay; format: functional
How it was run: (§4)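 Checkerboard run under the MIC conditions (TSB, overnight, 37 °C). Antibiotic and lipoguanidine 2-fold series were combined on one plate before bacteria were added. Growth/no-growth was scored as for the MIC (<0.1 OD600). Single-agent MICs were measured on the same plates. Three independent repeats were done.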

Acinetobacter baumannii [12] = assay: Synergistic antibacterial activity against Acinetobacter baumannii AYE assessed as rifampicin MIC at <=0.25 times MIC incubated for overnight by microbroth dilution checkerboard assay; format: functional; how it was run: as §3
Acinetobacter baumannii [13] = assay: Synergistic antibacterial activity against Acinetobacter baumannii ATCC 17978 assessed as rifampicin MIC at <=0.25 times MIC incubated for overnight by microbroth dilution checkerboard assay; format: functional; how it was run: as §3
Pseudomonas aeruginosa [14] = assay: Synergistic antibacterial activity against Pseudomonas aeruginosa PAO1 assessed as rifampicin MIC at <=0.25 times MIC incubated for overnight by microbroth dilution checkerboard assay; format: functional
How it was run: (§5)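 Checkerboard microdilution in Tryptic Soy Broth, run like the MIC assay. Overnight TSB cultures were back-diluted to OD 0.01 and added 1:1 to the combined two-fold series of both agents, then incubated overnight at 37 °C. Growth/no-growth was called at <0.1 OD600. MICs alone were read on the same plates. FIC index came from the most synergistic well; three independent repeats, mean ± SD.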

Pseudomonas aeruginosa [15] = assay: Synergistic antibacterial activity against Pseudomonas aeruginosa NCTC 13437 assessed as rifampicin MIC at <=0.25 times MIC incubated for overnight by microbroth dilution checkerboard assay; format: functional; how it was run: as §5
Escherichia coli [16] = assay: Synergistic antibacterial activity against Escherichia coli NCTC 12923 assessed as rifampicin MIC at <=0.25 times MIC incubated for overnight by microbroth dilution checkerboard assay; format: functional; how it was run: as §3
Staphylococcus aureus [17] = assay: Antibacterial activity against methicillin sensitive Staphylococcus aureus 1199B assessed as bacterial growth inhibition incubated for overnight by microbroth dilution method; format: functional; how it was run: as §2
Acinetobacter baumannii [18] = assay: Synergistic antibacterial activity against Acinetobacter baumannii ATCC 17978 assessed as bacterial growth inhibition incubated for overnight in presence of PBMN by microbroth dilution method relative to control; format: functional
How it was run: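 Adapted broth microdilution in TSB. The test compound was in a 2-fold dilution series, with PMBN added at a fixed 30 µg/mL. Bacteria at OD 0.02 were added, and plates were incubated overnight at 37 °C. Growth/no growth was read as for the MIC (<0.1 OD600).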

Klebsiella pneumoniae [19] = assay: Synergistic antibacterial activity against Klebsiella pneumoniae NCTC 13368 assessed as fold change in rifampicin MIC at <=0.25 times MIC incubated for overnight by microbroth dilution checkerboard assay relative to rifampicin alone; format: functional; how it was run: as §4
Acinetobacter baumannii [20] = assay: Synergistic antibacterial activity against Acinetobacter baumannii AYE assessed as fold change in rifampicin MIC at <=0.25 times MIC incubated for overnight by microbroth dilution checkerboard assay relative to rifampicin alone; format: functional; how it was run: as §3
Acinetobacter baumannii [21] = assay: Synergistic antibacterial activity against Acinetobacter baumannii ATCC 17978 assessed as fold change in rifampicin MIC at <=0.25 times MIC incubated for overnight by microbroth dilution checkerboard assay relative to rifampicin alone; format: functional; how it was run: as §3
Pseudomonas aeruginosa [22] = assay: Synergistic antibacterial activity against Pseudomonas aeruginosa PAO1 assessed as fold change in rifampicin MIC at <=0.25 times MIC incubated for overnight by microbroth dilution checkerboard assay relative to rifampicin alone; format: functional; how it was run: as §5
Pseudomonas aeruginosa [23] = assay: Synergistic antibacterial activity against Pseudomonas aeruginosa NCTC 13437 assessed as fold change in rifampicin MIC at <=0.25 times MIC incubated for overnight by microbroth dilution checkerboard assay relative to rifampicin alone; format: functional; how it was run: as §5
Escherichia coli [24] = assay: Synergistic antibacterial activity against Escherichia coli NCTC 12923 assessed as fold change in rifampicin MIC at <=0.25 times MIC incubated for overnight by microbroth dilution checkerboard assay relative to rifampicin alone; format: functional; how it was run: as §3
Klebsiella pneumoniae [25] = assay: Antibacterial activity against Klebsiella pneumoniae M6 assessed as bacterial growth inhibition incubated for overnight by microbroth dilution method
Klebsiella pneumoniae [26] = assay: Antibacterial activity against ESBL Klebsiella pneumoniae NCTC 13368 assessed as bacterial growth inhibition incubated for overnight by microbroth dilution method
Enterococcus faecalis [27] = assay: Antibacterial activity against vancomycin sensitive Enterococcus faecalis NCTC 775 assessed as bacterial growth inhibition incubated for overnight by microbroth dilution method

SMILES	MIC (Pseudomonas aeruginosa [1]) [µg/mL]	MIC (Staphylococcus aureus [2]) [µg/mL]	MIC (Staphylococcus aureus [3]) [µg/mL]	MIC (Staphylococcus aureus [4]) [µg/mL]	MIC (Enterococcus faecalis [5]) [µg/mL]	MIC (Enterococcus faecium) [µg/mL]	MIC (Acinetobacter baumannii [6]) [µg/mL]	MIC (Acinetobacter baumannii [7]) [µg/mL]	MIC (Pseudomonas aeruginosa [8]) [µg/mL]	MIC (Escherichia coli [9]) [µg/mL]	MIC (Klebsiella pneumoniae [10]) [µg/mL]	MIC (Klebsiella pneumoniae [11]) [µg/mL]	MIC (Acinetobacter baumannii [12]) [µg/mL]	MIC (Acinetobacter baumannii [13]) [µg/mL]	MIC (Pseudomonas aeruginosa [14]) [µg/mL]	MIC (Pseudomonas aeruginosa [15]) [µg/mL]	MIC (Escherichia coli [16]) [µg/mL]	MIC (Staphylococcus aureus [17]) [µg/mL]	fold change (FC) (Klebsiella pneumoniae [19])	fold change (FC) (Acinetobacter baumannii [20])	further results
CCCCCCCC/C=C\CCCCCCCCNC(=N)NCCCCN	> 128	4 (≈ 10.5 µM)	4 (≈ 10.5 µM)	2 (≈ 5.25 µM)	4 (≈ 10.5 µM)	4 (≈ 10.5 µM)	16 (≈ 42 µM)	8 (≈ 21 µM)	128 (≈ 336 µM)	8 (≈ 21 µM)	≤ 0.125	16	≤ 0.125	≤ 0.125	16	16	8	4 (≈ 10.5 µM)	>=4	>=4	inhibition (INH) (Acinetobacter baumannii [18]): <20%; fold change (FC) (Acinetobacter baumannii [21]): >=4; fold change (FC) (Pseudomonas aeruginosa [22]): 0; fold change (FC) (Pseudomonas aeruginosa [23]): 0; fold change (FC) (Escherichia coli [24]): 0; MIC (Klebsiella pneumoniae [25]): 8 µg/mL (≈ 21 µM); MIC (Klebsiella pneumoniae [26]): 128 µg/mL (≈ 336 µM); MIC (Enterococcus faecalis [27]): 4 µg/mL (≈ 10.5 µM)
CC/C=C\C/C=C\C/C=C\CCCCCCCCNC(=N)NCCCCN	> 128	8 (≈ 21.2 µM)	8 (≈ 21.2 µM)	4 (≈ 10.6 µM)	8 (≈ 21.2 µM)	8 (≈ 21.2 µM)	128 (≈ 340 µM)	128 (≈ 340 µM)	> 128	32 (≈ 85 µM)	≤ 0.125	≤ 0.125	≤ 0.125	≤ 0.125	16	16	1	8 (≈ 21.2 µM)	>=4	>=4	fold change (FC) (Acinetobacter baumannii [21]): >=4; fold change (FC) (Pseudomonas aeruginosa [22]): 0; fold change (FC) (Pseudomonas aeruginosa [23]): 0; fold change (FC) (Escherichia coli [24]): >=4; MIC (Klebsiella pneumoniae [25]): 128 µg/mL (≈ 340 µM); MIC (Klebsiella pneumoniae [26]): > 128 µg/mL; MIC (Enterococcus faecalis [27]): 8 µg/mL (≈ 21.2 µM)
CCCCC/C=C\C/C=C\CCCCCCCCNC(=N)NCCCCN	> 64	8 (≈ 21.1 µM)	16 (≈ 42.3 µM)	8 (≈ 21.1 µM)	16 (≈ 42.3 µM)	16 (≈ 42.3 µM)	8 (≈ 21.1 µM)	8 (≈ 21.1 µM)	16 (≈ 42.3 µM)	4 (≈ 10.6 µM)	16	4	0.25	0.5	16	16	8	16 (≈ 42.3 µM)	0	>=4	fold change (FC) (Acinetobacter baumannii [21]): >=4; fold change (FC) (Pseudomonas aeruginosa [22]): 0; fold change (FC) (Pseudomonas aeruginosa [23]): 0; fold change (FC) (Escherichia coli [24]): 0; MIC (Klebsiella pneumoniae [25]): 8 µg/mL (≈ 21.1 µM); MIC (Klebsiella pneumoniae [26]): 16 µg/mL (≈ 42.3 µM); MIC (Enterococcus faecalis [27]): 32 µg/mL (≈ 84.5 µM)
